Measured values from ChEMBL document CHEMBL2385053, “Novel isoquinoline derivatives as antimicrobial agents” (2013).

Tests used:
Staphylococcus aureus [1] = experiment: Bactericidal activity against Staphylococcus aureus CECT 86 at 0.2 mg/disk after 24 hrs by paper disk-agar diffusion method; format: functional
In short: (§1)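 Each bacterial strain was taken from a 24-h culture on solid medium, reactivated in Nutrient Broth, and grown a further 24 h at 28 or 37 °C depending on the strain. 1 mL of suspension was mixed with 15 mL Plate Count Agar. Four 0.5 cm paper disks (0.2 mg/disk) were placed on the set agar. Controls were vehicle-only disks and tetracycline. Plates were incubated 24 h, dark, 28 or 37 °C. The inhibition zone was read in mm as the mean ± SE of three independent experiments.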

Bacillus cereus [2] = experiment: Bactericidal activity against Bacillus cereus CECT 148 at 0.2 mg/disk after 24 hrs by paper disk-agar diffusion method; format: functional; in short: as §1
Enterococcus faecalis [3] = experiment: Bactericidal activity against Enterococcus faecalis CECT 481 at 0.2 mg/disk after 24 hrs by paper disk-agar diffusion method; format: functional; in short: as §1
[4] = tested on: Pectobacterium carotovorum; experiment: Bactericidal activity against Erwinia carotovora CECT 225 at 0.2 mg/disk after 24 hrs by paper disk-agar diffusion method; format: functional; in short: as §1
Escherichia coli [5] = experiment: Bactericidal activity against Escherichia coli CECT 405 at 0.2 mg/disk after 24 hrs by paper disk-agar diffusion method; format: functional; in short: as §1
Escherichia coli [6] = experiment: Bactericidal activity against Escherichia coli CECT 100 at 0.2 mg/disk after 24 hrs by paper disk-agar diffusion method; format: functional; in short: as §1
Salmonella typhi [7] = experiment: Bactericidal activity against Salmonella typhi CECT 409 at 0.2 mg/disk after 24 hrs by paper disk-agar diffusion method; format: functional, Salmonella enterica subsp. enterica serovar Typhi
In short: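 Paper disk-agar diffusion, run in triplicate. 24-h culture reactivated in nutrient broth and grown a further 24 h at 28 or 37 °C by species. 1 mL suspension mixed into 15 mL plate count agar. Four 0.5 cm disks placed per plate, incubated 24 h in the dark. Inhibition zone (mm) reported as mean ± SE of three independent experiments; vehicle disks as negative control.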

Escherichia coli [8] = experiment: Bactericidal activity against Escherichia coli CECT 100 at 0.2 mg/disk after 24 hrs by paper disk-agar diffusion method relative to control; format: functional
Fusarium culmorum [9] = experiment: Fungicidal activity against Fusarium culmorum CCM 172 at 0.2 mg/disk after 72 hrs by paper disk-agar diffusion method; format: functional
In short: (§2)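 Fungi were grown on potato dextrose agar (PDA) for 7 days at 28 °C. Conidia were suspended to ~10⁶/mL in 0.05% Tween 80 in sterile water, and 1 mL was mixed into 15 mL PDA. Four 0.5 cm paper disks (0.2 mg/disk) were placed on the set agar. Controls were vehicle-only disks and benomyl at species-dependent doses. The inhibition zone was read in mm at 72 h as the mean ± SE of three independent experiments.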

Geotrichum candidum = experiment: Fungicidal activity against Geotrichum candidum CCM 245 at 0.2 mg/disk after 72 hrs by paper disk-agar diffusion method; format: functional; in short: as §2
Bacillus cereus [10] = experiment: Bactericidal activity against Bacillus cereus CECT 148 at 0.2 mg/disk after 24 hrs by paper disk-agar diffusion method relative to control; format: functional
[11] = tested on: Phytophthora citrophthora; experiment: Fungicidal activity against Phytophthora citrophthora CECT 2353 at 0.2 mg/disk after 72 hrs by paper disk-agar diffusion method; format: functional; in short: as §2
Trichoderma viride [12] = experiment: Fungicidal activity against Trichoderma viride CECT 2423 at 0.2 mg/disk after 72 hrs by paper disk-agar diffusion method; format: functional; in short: as §2
Aspergillus parasiticus [13] = experiment: Fungicidal activity against Aspergillus parasiticus CECT 2681 at 0.2 mg/disk after 72 hrs by paper disk-agar diffusion method; format: functional; in short: as §2
[14] = tested on: Pectobacterium carotovorum; experiment: Bactericidal activity against Erwinia carotovora CECT 225 at 0.2 mg/disk after 24 hrs by paper disk-agar diffusion method relative to control; format: functional
Enterococcus faecalis [15] = experiment: Bactericidal activity against Enterococcus faecalis CECT 481 at 0.2 mg/disk after 24 hrs by paper disk-agar diffusion method relative to control; format: functional
Salmonella typhi [16] = experiment: Bactericidal activity against Salmonella typhi CECT 409 at 0.2 mg/disk after 24 hrs by paper disk-agar diffusion method relative to control; format: functional, Salmonella enterica subsp. enterica serovar Typhi
Escherichia coli [17] = experiment: Bactericidal activity against Escherichia coli CECT 405 at 0.2 mg/disk after 24 hrs by paper disk-agar diffusion method relative to control; format: functional
Staphylococcus aureus [18] = experiment: Bactericidal activity against Staphylococcus aureus CECT 86 at 0.2 mg/disk after 24 hrs by paper disk-agar diffusion method relative to control; format: functional
[19] = tested on: Phytophthora citrophthora; experiment: Fungicidal activity against Phytophthora citrophthora CECT 2353 at 1.5 ug/disk after 72 hrs by paper disk-agar diffusion method; format: functional; conditions: CECT 2353, 72 h, read-out: IZ
In short: (§3)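 Fungi grown on potato dextrose agar for 7 days at 28 °C. Conidia suspended to about 10⁶/mL in 0.05% Tween 80 in sterile water. 1 mL suspension added to 15 mL PDA; four impregnated 0.5 cm disks placed after setting. Inhibition zone measured at 72 h; mean ± SE of three independent experiments. Vehicle disks as negative control; benomyl dose set per fungal species.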

Fusarium culmorum [20] = experiment: Fungicidal activity against Fusarium culmorum CCM 172 at 10 ug/disk after 72 hrs by paper disk-agar diffusion method; format: functional; conditions: CCM 172, 72 h, read-out: IZ; in short: as §3
Aspergillus parasiticus [21] = experiment: Fungicidal activity against Aspergillus parasiticus CECT 2681 at 1 ug/disk after 72 hrs by paper disk-agar diffusion method; format: functional; conditions: CECT 2681, 72 h, read-out: IZ; in short: as §3
Trichoderma viride [22] = experiment: Fungicidal activity against Trichoderma viride CECT 2423 at 1 ug/disk after 72 hrs by paper disk-agar diffusion method; format: functional; conditions: CECT 2423, 72 h, read-out: IZ; in short: as §3

SMILES	inhibition zone (IZ) (Staphylococcus aureus [1]) [mm]	inhibition zone (IZ) (Bacillus cereus [2]) [mm]	inhibition zone (IZ) (Enterococcus faecalis [3]) [mm]	inhibition zone (IZ) [4] [mm]	inhibition zone (IZ) (Escherichia coli [5]) [mm]	inhibition zone (IZ) (Escherichia coli [6]) [mm]	inhibition zone (IZ) (Salmonella typhi [7]) [mm]	Activity (Escherichia coli [8]) [%]	inhibition zone (IZ) (Fusarium culmorum [9]) [mm]	inhibition zone (IZ) (Geotrichum candidum) [mm]	inhibition zone (IZ) [11] [mm]	inhibition zone (IZ) (Trichoderma viride [12]) [mm]	inhibition zone (IZ) (Aspergillus parasiticus [13]) [mm]	other results
COc1cc2c(cc1OC)C(CCCCCO)N(C)CC2 (configuration not stated)	10.67	0	10.33	8	11.33	16	12.33	62						
COc1cc2c(cc1OC)C(CCCCCOC(=O)CCc1ccc(F)cc1)N(C)CC2 (configuration not stated)	10.33	11.33	9.33	11.67	8.83	11.83	9.17	46	7.67	8.33	6	8.33	0	Activity (Bacillus cereus [10]): 49%
COc1cc2c(cc1OC)C(CCCCCOC(=O)Nc1ccccc1)N(C)CC2 (configuration not stated)	15	12.67	14.17	10.67	12.33	15.17	12	59	7	6.25	0	5.75	0	
COc1cc2c(cc1OC)C(CCCCCOC(=O)Nc1ccc(F)cc1)N(C)CC2 (configuration not stated)	14	14.33	20	22.33	12	12.33	14.67							Activity [14]: 64%; Activity (Enterococcus faecalis [15]): 64%
COc1cc2c(cc1OC)C(CCCCCOC(=O)Nc1ccc(Cl)cc1)N(C)CC2 (configuration not stated)	17.33	14.33	18	12.5	17.33	13.17	16.33		7.33	10.33	0	8.67	0	Activity (Salmonella typhi [16]): 67%; Activity (Escherichia coli [17]): 68%
COc1ccc(NC(=O)OCCCCCC2c3cc(OC)c(OC)cc3CCN2C)cc1 (configuration not stated)	13.67	10.33	14.67	9.67	13.33	11.67	11.33		0	6.67	0	6.17	0	Activity (Staphylococcus aureus [18]): 51%; Activity (Escherichia coli [17]): 52%
CCCCNC(=O)n1c(NC(=O)OC)nc2ccccc21 [BENOMYL]										0				zone of inhibition at 1.5 µg/disc [19]: 24.5 mm; zone of inhibition at 10 µg/disc (Fusarium culmorum [20]): 18 mm; zone of inhibition at 1 µg/disc (Aspergillus parasiticus [21]): 18 mm; zone of inhibition at 1 µg/disc (Trichoderma viride [22]): 22 mm
